Experiments:
[1] = Drug uptake in kidney of female nude mouse harboring null mutation of CD1 antigen complex assessed as increase in renal excretion at 5.1 to 7.4 MBq, iv measured after 15 to 60 mins by gamma counter analysis; format: ADME, organism-based; settings: in vivo, dose lower 5.1 MBq, time lower 15 min, dose upper 7.4 MBq, time upper 60 min
Summary of the method: (§1)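 Female CD1 nude mice, 6–8 weeks old (20–25 g), received the radiotracer through the lateral tail vein. At 15, 30 and 60 min p.i. (n = 3 per time point) blood was drawn by cardiac puncture and the animals were euthanized. Organs were excised, weighed and γ-counted. Uptake is expressed as %ID/g.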

[2] = Drug uptake in tumor of female nude mouse harboring null mutation of CD1 antigen complex xenografted with human U-87 MG cells at 5 to 7.4 MBq, iv pretreated with (S)-N-(2-(2-cyano-4,4-difluoropyrrolidin-1-yl)-2-oxoethyl)quinoline-4-carboxamide for 30 mins followed by radioligand addition and measured measured after 60 mins by PET/CT analysis; format: ADME, organism-based, Neoplasm; settings: in vivo, 1 h, dose 5-7.4 MBq
Summary of the method: (§2)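 U-87MG xenografts (5×10^6 cells, subcutaneous flank) were grown in female CD1 nude mice to about 200 mm3. Dynamic whole-body PET over 60 min p.i. was followed by CT. Images were reconstructed with OSEM 3D and expressed as %ID/mL to give time-activity curves. For blocking, the FAP inhibitor (5 mg/kg) was given via the tail vein 30 min before the tracer; n=4.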

[3] = Stability in female nude mouse harboring null mutation of CD1 antigen complex assessed as drug degradation at 5.1 to 7.4 MBq, iv measured at 60 mins by radio-HPLC analysis; format: ADME, organism-based; settings: 1 h, dose 5.1-7.4 MBq
Summary of the method: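 Female CD1 nude mice received 5.1–7.4 MBq i.v. EDTA blood collected at 15, 30 and 60 min p.i. (n=3 per time point) was centrifuged to plasma, deproteinized with cold ACN and centrifuged. The supernatant was analyzed by radio-HPLC with 30 s fractions γ-counted to give the percent intact tracer.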

[4] = Drug uptake in tumor of female nude mouse harboring null mutation of CD1 antigen complex xenografted with human HT-29 cells with decreased FAP positive tumor area at 5 to 7.4 MBq, iv measured after 60 mins by immunohistochemistry analysis; format: ADME, organism-based, Neoplasm; settings: in vivo, 1 h, dose 5-7.4 MBq
[5] = Drug uptake in tumor of female nude mouse harboring null mutation of CD1 antigen complex xenografted with human U-87 MG cells with increased FAP positive tumor area at 5 to 7.4 MBq, iv measured after 60 mins by immunohistochemistry analysis; format: ADME, organism-based, Neoplasm; settings: in vivo, 1 h, dose 5-7.4 MBq
[6] = Drug uptake in bone structures of female nude mouse harboring null mutation of CD1 antigen complex xenografted with human U-87 MG cells at 5 to 7.4 MBq, iv measured after 60 mins by gamma counter analysis; format: ADME, organism-based, Bone element; settings: in vivo, 1 h, dose 5-7.4 MBq
[7] = Stability in PBS assessed as compound remaining at 185 kBq measured upto 60 mins by radio-HPLC analysis; format: physicochemical; settings: read-out: Stability
Summary of the method: (§3)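 Radiotracer was incubated at 37 °C for up to 60 min in PBS (0.01 M, pH 7.4) or in mouse plasma. Samples were deproteinized with an equal volume of cold ACN and centrifuged. The supernatant was analyzed by radio-HPLC with 30 s fractions γ-counted to give the intact fraction. Triplicates.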

[8] = Ratio of drug level in tumor to blood of female nude mouse harboring null mutation of CD1 antigen complex xenografted with human U-87 MG cells at 5 to 7.4 MBq, iv measured at 60 mins postinjection by gamma counter analysis; format: ADME, organism-based; settings: tumour, 1 h, dose 5-7.4 MBq
Summary of the method: (§4)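 Subcutaneous U-87MG xenografts (5×10^6 cells in DPBS, hind flank) were grown in female CD1 nude mice to about 200 mm3. After tail-vein radiotracer injection and a 60 min dynamic PET scan, tissues were harvested at 60 min p.i. and γ-counted (%ID/g). Tumor-to-tissue ratios are means ± SD of individual ratios, n=4 per tracer.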

[9] = Stability in CD1 mouse plasma assessed as drug degradation at 185 kBq measured upto 60 mins by radio-HPLC analysis; format: ADME, cell-free; settings: 1 h; summary of the method: as §3
[10] = Drug uptake in tumor of female nude mouse harboring null mutation of CD1 antigen complex xenografted with human U-87 MG cells at 5 to 7.4 MBq, iv measured at 60 mins by PET/CT analysis; format: ADME, organism-based, Neoplasm; settings: in vivo, 1 h, dose 5-7.4 MBq; summary of the method: as §2
[11] = Drug uptake in intestine of female nude mouse harboring null mutation of CD1 antigen complex at 5.1 to 7.4 MBq, iv measured after 15 to 60 mins by gamma counter analysis; format: ADME, organism-based; settings: in vivo, dose lower 5.1 MBq, time lower 15 min, dose upper 7.4 MBq, time upper 60 min; summary of the method: as §1
[12] = Drug uptake in skull of female nude mouse harboring null mutation of CD1 antigen complex xenografted with human U-87 MG cells at 5 to 7.4 MBq, iv measured after 60 mins by gamma counter analysis; format: ADME, organism-based; settings: in vivo, 1 h, dose 5-7.4 MBq
[13] = Drug uptake in liver of female nude mouse harboring null mutation of CD1 antigen complex at 5.1 to 7.4 MBq, iv measured after 15 to 60 mins by gamma counter analysis; format: ADME, organism-based; settings: in vivo, dose lower 5.1 MBq, time lower 15 min, dose upper 7.4 MBq, time upper 60 min; summary of the method: as §1
[14] = Ratio of drug level in tumor to muscle of female nude mouse harboring null mutation of CD1 antigen complex xenografted with human U-87 MG cells at 5 to 7.4 MBq, iv measured at 60 mins postinjection by gamma counter analysis; format: ADME, organism-based; settings: in vivo, 1 h, dose 5-7.4 MBq; summary of the method: as §4
[15] = Stability in PBS assessed as drug degradation at 185 kBq measured upto 60 mins by radio-HPLC analysis; format: physicochemical; settings: buffer, 1 h; summary of the method: as §3
[16] = Octanol/water partition coefficient, logD of compound at 74 kBq incubated for 2 mins by gamma counter method; format: physicochemical
Summary of the method: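 Octanol and PBS phases were mixed and vortexed for 2 min, then centrifuged at 3,000 rpm for 10 min. Aliquots of 0.5 mL from each phase were γ-counted and corrected for mass and density. LogD was taken as log10 of the octanol/PBS radioactivity ratio.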

[17] = Ratio of drug level in tumor to liver of female nude mouse harboring null mutation of CD1 antigen complex xenografted with human U-87 MG cells at 5 to 7.4 MBq, iv measured at 60 mins postinjection by gamma counter analysis; format: ADME, organism-based; settings: in vivo, 1 h, dose 5-7.4 MBq; summary of the method: as §4
[18] = Drug uptake in urinary bladder of female nude mouse harboring null mutation of CD1 antigen complex assessed as increase in renal excretion at 5.1 to 7.4 MBq, iv measured after 15 to 60 mins by gamma counter analysis; format: ADME, organism-based; settings: in vivo, dose lower 5.1 MBq, time lower 15 min, dose upper 7.4 MBq, time upper 60 min; summary of the method: as §1
[19] = Ratio of drug level in tumor to small intestine of female nude mouse harboring null mutation of CD1 antigen complex xenografted with human U-87 MG cells at 5 to 7.4 MBq, iv measured at 60 mins postinjection by gamma counter analysis; format: ADME, organism-based; settings: in vivo, 1 h, dose 5-7.4 MBq; summary of the method: as §4
[20] = Stability in CD1 mouse plasma assessed as compound remaining at 185 kBq measured upto 60 mins by radio-HPLC analysis; format: ADME, cell-free; settings: read-out: Stability; summary of the method: as §3
Prolyl endopeptidase FAP = target: T1, Prolyl endopeptidase FAP (Homo sapiens, UniProt Q12884); experiment: Inhibition of FAP (unknown origin) using Z-Gly-Pro-7-amino-4-methylcoumarine as fluorogenic substrate preincubated for 15 mins followed by substrate addition and measured after 15 mins
T1 sequence (Q12884 whole entry): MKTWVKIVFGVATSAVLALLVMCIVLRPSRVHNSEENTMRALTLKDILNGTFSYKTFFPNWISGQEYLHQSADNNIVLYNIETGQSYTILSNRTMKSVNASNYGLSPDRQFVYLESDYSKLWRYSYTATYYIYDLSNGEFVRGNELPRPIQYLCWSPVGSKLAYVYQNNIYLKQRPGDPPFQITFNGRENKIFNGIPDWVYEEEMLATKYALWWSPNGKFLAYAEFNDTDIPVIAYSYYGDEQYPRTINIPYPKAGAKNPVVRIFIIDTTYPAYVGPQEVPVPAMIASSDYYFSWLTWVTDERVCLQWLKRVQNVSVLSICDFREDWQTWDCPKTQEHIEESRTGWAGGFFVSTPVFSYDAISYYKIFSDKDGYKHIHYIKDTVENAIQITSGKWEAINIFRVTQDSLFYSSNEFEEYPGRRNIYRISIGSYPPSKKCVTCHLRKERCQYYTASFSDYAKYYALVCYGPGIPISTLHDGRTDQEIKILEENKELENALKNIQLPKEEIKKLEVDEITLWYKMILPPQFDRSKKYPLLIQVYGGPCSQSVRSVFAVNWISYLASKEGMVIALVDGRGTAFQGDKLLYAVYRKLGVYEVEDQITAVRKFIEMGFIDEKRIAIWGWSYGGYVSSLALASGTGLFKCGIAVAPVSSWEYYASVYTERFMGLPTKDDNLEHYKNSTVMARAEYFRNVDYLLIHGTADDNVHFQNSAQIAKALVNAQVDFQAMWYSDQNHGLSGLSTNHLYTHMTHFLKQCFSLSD

Dipeptidyl peptidase 9 = Dipeptidyl peptidase 9 (Homo sapiens, UniProt Q86TI2); experiment: Inhibition of DPP9 (unknown origin) using Ala-Pro-paranitroanilide as chromogenic substrate preincubated for 15 mins followed by substrate addition and measured after 15 mins
Dipeptidyl peptidase 2 = Dipeptidyl peptidase 2 (Homo sapiens, UniProt Q9UHL4); experiment: Inhibition of DPP2 (unknown origin) using Lys-Ala-pNA as substrate preincubated for 15 mins followed by substrate addition and measured after 15 mins
Prolyl endopeptidase = target: T2, Prolyl endopeptidase (Homo sapiens, UniProt P48147); experiment: Inhibition of PREP (unknown origin) using N-succinyl-Gly-Pro-AMC as substrate preincubated for 15 mins followed by substrate addition and measured after 15 mins
T2 sequence (P48147 whole entry): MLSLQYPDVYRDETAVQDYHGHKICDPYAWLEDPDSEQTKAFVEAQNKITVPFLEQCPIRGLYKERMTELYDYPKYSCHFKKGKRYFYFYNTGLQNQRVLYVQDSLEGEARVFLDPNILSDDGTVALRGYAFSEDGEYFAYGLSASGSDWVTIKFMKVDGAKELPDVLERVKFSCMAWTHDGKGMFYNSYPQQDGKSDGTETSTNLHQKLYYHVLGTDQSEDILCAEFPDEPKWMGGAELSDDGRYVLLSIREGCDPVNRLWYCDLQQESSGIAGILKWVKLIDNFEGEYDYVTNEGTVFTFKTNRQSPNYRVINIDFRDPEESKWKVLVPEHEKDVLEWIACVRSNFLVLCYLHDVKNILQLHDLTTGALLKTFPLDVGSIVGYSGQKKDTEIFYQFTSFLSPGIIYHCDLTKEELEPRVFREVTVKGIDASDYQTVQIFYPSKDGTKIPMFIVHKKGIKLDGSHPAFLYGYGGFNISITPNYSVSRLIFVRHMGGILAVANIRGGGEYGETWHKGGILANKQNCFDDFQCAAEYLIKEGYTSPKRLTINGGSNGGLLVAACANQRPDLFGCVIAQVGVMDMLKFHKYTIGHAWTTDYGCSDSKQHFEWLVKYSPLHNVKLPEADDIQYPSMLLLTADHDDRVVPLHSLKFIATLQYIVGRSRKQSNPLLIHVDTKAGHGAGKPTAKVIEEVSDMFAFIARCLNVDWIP

Dipeptidyl peptidase 8 = Dipeptidyl peptidase 8 (Homo sapiens, UniProt Q6V1X1); experiment: Inhibition of DPP8 (unknown origin) using Ala-Pro-paranitroanilide as chromogenic substrate preincubated for 15 mins followed by substrate addition and measured after 15 mins
Dipeptidyl peptidase 4 = Dipeptidyl peptidase 4 (Homo sapiens, UniProt P27487); experiment: Inhibition of DPP4 (unknown origin) using Ala-Pro-paranitroanilide as chromogenic substrate preincubated for 15 mins followed by substrate addition and measured after 15 mins
[21] = Drug uptake in blood of female nude mouse harboring null mutation of CD1 antigen complex at 5.1 to 7.4 MBq, iv measured after 15 to 60 mins by gamma counter analysis; format: ADME, organism-based; settings: in vivo, dose lower 5.1 MBq, time lower 15 min, dose upper 7.4 MBq, time upper 60 min; summary of the method: as §1

Dipeptidyl peptidase 4, sequence (P27487 whole entry): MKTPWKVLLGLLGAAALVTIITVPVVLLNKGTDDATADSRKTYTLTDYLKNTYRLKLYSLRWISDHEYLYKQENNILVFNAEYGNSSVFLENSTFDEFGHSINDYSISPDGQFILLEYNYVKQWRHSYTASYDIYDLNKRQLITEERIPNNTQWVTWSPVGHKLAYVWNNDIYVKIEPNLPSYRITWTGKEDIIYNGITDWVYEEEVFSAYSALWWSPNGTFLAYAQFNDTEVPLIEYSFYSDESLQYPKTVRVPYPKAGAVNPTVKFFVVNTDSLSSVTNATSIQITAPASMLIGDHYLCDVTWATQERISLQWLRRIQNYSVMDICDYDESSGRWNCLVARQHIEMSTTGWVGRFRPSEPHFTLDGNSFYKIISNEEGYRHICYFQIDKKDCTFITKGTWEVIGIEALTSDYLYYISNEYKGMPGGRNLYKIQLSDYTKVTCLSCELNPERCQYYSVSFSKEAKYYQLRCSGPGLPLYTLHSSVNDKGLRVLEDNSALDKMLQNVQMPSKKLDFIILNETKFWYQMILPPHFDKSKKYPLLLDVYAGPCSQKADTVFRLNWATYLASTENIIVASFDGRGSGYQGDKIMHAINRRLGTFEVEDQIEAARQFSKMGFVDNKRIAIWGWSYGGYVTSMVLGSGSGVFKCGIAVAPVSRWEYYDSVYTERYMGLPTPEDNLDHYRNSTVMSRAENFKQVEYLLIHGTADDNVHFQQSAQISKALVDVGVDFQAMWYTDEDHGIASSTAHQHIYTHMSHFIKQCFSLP
Dipeptidyl peptidase 8, sequence (Q6V1X1 whole entry): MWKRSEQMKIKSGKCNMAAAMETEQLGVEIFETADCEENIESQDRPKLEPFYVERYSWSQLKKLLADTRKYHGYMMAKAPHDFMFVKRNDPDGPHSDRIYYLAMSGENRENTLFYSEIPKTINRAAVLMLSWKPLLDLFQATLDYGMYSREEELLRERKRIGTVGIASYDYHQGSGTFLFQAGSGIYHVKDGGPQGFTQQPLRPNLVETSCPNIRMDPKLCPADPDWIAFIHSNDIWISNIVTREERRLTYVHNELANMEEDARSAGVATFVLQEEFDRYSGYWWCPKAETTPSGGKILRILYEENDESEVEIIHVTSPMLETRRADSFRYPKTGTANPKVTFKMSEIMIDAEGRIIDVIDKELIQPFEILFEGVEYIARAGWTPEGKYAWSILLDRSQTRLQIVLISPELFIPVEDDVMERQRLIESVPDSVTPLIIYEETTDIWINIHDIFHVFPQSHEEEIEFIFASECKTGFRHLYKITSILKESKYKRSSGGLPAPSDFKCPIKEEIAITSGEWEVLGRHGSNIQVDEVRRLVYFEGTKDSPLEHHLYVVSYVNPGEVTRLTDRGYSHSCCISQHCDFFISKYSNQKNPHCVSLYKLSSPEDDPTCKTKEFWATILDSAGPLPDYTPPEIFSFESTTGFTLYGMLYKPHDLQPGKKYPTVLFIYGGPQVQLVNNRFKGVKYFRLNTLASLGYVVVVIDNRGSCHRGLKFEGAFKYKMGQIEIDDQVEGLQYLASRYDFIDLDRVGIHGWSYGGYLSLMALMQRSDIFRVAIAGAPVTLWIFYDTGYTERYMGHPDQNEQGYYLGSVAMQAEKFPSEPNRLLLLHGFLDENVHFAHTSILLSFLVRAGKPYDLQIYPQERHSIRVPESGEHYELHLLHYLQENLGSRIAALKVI
Dipeptidyl peptidase 9, sequence (Q86TI2 whole entry): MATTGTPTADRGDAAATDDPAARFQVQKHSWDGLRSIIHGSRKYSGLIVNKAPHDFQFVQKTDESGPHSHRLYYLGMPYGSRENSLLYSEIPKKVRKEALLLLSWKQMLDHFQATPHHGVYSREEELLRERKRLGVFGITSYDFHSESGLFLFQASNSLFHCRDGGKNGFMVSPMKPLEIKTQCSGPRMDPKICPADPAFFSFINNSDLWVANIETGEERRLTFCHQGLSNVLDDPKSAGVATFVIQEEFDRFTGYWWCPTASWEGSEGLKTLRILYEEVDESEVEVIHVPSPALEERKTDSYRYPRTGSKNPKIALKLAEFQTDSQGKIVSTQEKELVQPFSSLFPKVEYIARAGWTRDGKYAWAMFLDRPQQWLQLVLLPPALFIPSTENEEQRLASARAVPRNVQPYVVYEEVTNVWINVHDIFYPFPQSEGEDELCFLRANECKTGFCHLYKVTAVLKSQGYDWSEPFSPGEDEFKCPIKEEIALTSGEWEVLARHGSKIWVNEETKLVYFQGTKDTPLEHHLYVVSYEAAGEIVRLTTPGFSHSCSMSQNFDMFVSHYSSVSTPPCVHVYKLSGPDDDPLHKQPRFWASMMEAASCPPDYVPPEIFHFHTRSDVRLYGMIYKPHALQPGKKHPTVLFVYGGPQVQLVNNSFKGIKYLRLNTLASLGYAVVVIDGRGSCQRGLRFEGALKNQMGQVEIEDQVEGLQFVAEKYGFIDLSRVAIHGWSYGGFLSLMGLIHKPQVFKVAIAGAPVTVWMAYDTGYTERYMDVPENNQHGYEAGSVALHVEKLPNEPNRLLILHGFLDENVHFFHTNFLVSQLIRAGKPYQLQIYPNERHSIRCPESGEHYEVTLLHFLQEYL

N#C[C@@H]1CC(F)(F)CN1C(=O)CNC(=O)c1ccnc2ccc(OCC(O)C[18F])cc12 (stereo partly drawn)
Drug uptake [1]: Active | Drug uptake [2]: Not Active | Stability [3]: Unstable | Drug uptake [4]: Not Active | Drug uptake [5]: Active | Drug uptake [6]: Active | remaining at 1 h, 185 kBq [7]: > 70% | Ratio [8]: 6.58 | Stability [9]: Stable | Drug uptake [10]: < 3 %ID/ml | Drug uptake [11]: Active | Drug uptake [12]: Active | Drug uptake [13]: Active | Ratio [14]: 3.6 | Stability [15]: Stable | logD at 2 min [16]: 0.18 | Ratio [17]: 2.37 | Drug uptake [18]: Active | Ratio [19]: 0.16 | remaining at 1 h, 185 kBq [20]: > 70%

CC1(C)O[C@@H](CF)[C@H](COc2ccc3nccc(C(=O)NCC(=O)N4CC(F)(F)C[C@H]4C#N)c3c2)O1
IC50 (Prolyl endopeptidase FAP): 0.00046 µM | IC50 (Dipeptidyl peptidase 9): > 10 µM | IC50 (Dipeptidyl peptidase 2): > 10 µM | IC50 (Prolyl endopeptidase): > 10 µM | IC50 (Dipeptidyl peptidase 8): > 10 µM | IC50 (Dipeptidyl peptidase 4): > 10 µM

N#C[C@@H]1CC(F)(F)CN1C(=O)CNC(=O)c1ccnc2ccc(OCC(O)C(O)C[18F])cc12 (stereo partly drawn)
Drug uptake [1]: Active | Drug uptake [2]: Not Active | Stability [3]: Unstable | Drug uptake [4]: Not Active | Drug uptake [5]: Active | Drug uptake [6]: Active | remaining at 1 h, 185 kBq [7]: > 70% | Ratio [8]: 6.56 | Stability [9]: Stable | Drug uptake [10]: < 3 %ID/ml | Drug uptake [11]: Active | Drug uptake [12]: Active | Drug uptake [21]: 0.13 % ID/g | Drug uptake [13]: Active | Ratio [14]: 5.26 | Stability [15]: Stable | logD at 2 min [16]: -0.27 | Ratio [17]: 1.67 | Drug uptake [18]: Active | Ratio [19]: 0.12 | remaining at 1 h, 185 kBq [20]: > 70%

N#C[C@@H]1CC(F)(F)CN1C(=O)CNC(=O)c1ccnc2ccc(OCC(O)CF)cc12 (stereo partly drawn)
IC50 (Prolyl endopeptidase FAP): 0.00437 µM | IC50 (Dipeptidyl peptidase 9): > 10 µM | IC50 (Dipeptidyl peptidase 2): > 10 µM | IC50 (Prolyl endopeptidase): > 10 µM | IC50 (Dipeptidyl peptidase 8): > 10 µM | IC50 (Dipeptidyl peptidase 4): > 10 µM
